Compound activity as filed in PubChem BioAssay.
The list is not random: actives were taken first. Their share in the collection is about 2.3%.
ARFGAP1 inh: inhibitors of rat ARFGAP1; inhibition, % at 16.5 µM; Arfgap1-stimulated ARF1 GTP hydrolysis, GDP FP detection; 0.26% of 360,000 active; Q62848;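 active means inhibition above a per-plate limit, mean inhibition of low control wells plus 3 SD, cut at about 25% in these data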
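system = rat Arfgap1 catalytic domain, aa 1-136 | technique = FP, GDP Alexa 633 tracer displaced from anti-GDP antibody, 620/688 nm | compound = one concentration, 16.5 µM, DMSO 1.26% | medium = HEPES-based buffer, pH 7.5 | timing = compound-enzyme preincubation 20 min, reaction 120 min, detection 60 min, 25 °C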
ASAP1 inh: blocks human ASAP1-stimulated Arf1 GTP hydrolysis | Q9ULH1 | AID 624377 | 0.19% of 360,000 active | GDP FP detection | inhibition, % at 16.5 µM; in the data active means inhibition above about 25%
sPLA2-III inh: Inhibits HGIII-sPLA2 liposome hydrolysis, primary screen. Q9NZ20. QFRET BODIPY PC-A2 liposome hydrolysis, fluorescence. inhibition, % at 12.2 µM. 0.56% of 370,000 active. AID 743126;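 active means inhibition above mean plus 3 SD of compounds lying within the high and low control bounds, cut at about 19% in these data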
Target sequence (Q9NZ20 whole entry, looked up): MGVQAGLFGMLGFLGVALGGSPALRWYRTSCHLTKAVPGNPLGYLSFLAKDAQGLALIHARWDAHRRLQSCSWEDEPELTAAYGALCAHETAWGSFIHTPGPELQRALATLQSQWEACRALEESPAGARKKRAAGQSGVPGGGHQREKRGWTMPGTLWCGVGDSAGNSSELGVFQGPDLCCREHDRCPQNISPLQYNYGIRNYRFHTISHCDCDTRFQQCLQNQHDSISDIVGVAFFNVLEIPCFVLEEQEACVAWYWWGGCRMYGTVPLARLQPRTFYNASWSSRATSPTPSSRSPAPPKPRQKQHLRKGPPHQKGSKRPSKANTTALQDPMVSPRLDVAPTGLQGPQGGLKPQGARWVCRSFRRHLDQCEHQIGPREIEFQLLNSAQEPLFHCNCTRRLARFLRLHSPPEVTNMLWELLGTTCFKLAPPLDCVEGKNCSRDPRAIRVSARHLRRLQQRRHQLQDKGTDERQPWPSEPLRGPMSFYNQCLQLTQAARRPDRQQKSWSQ
Calb FLC: C. albicans growth modulation with fluconazole. C. albicans CaCi-2 + fluconazole, Alamar Blue growth, 48 h. growth inhibition, % (test concentration not listed). 0.57% of 300,000 active;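 active means growth inhibition above about 58% in most replicates, limit read from the data, passing the limit was not always enough; inconclusive means exactly half the replicates above a set limit; inactive means most replicates below a set limit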;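 further: all wells also contain fluconazole at 8 µg/ml as a sub-toxic cotreatment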
SKKanGAS inh: SKKanGAS growth inhibition; S. pyogenes SKKanGAS, kanamycin growth, BacTiter-Glo, 6 h; inhibition, % at 7.5 µM; 1.3% of 300,000 active;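 active means mean replicate score, as percent of positive control median, at least 50; inconclusive means mean below 50 but one replicate at or above 50; inactive means mean and every replicate below 50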;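 further: strain carries kanamycin resistance gene driven by streptokinase promoter and grows in 40 µg/ml kanamycin; loss of luminescence reflects streptokinase promoter inhibition or plain growth inhibition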
Numbers stand for hits; - = inactive; ? = inconclusive; . = no result shown.

SMILES	ARFGAP1 inh	ASAP1 inh	sPLA2-III inh	Calb FLC	SKKanGAS inh
OCCN1CCN(C(=S)NC2CCCC2)CC1	-	-	-	88.3	-
Cc1nc(-c2ccccn2)nc(SCC(=O)c2ccccc2)c1Cl	-	-	-	-	92.9
Cc1ccc(S(=O)(=O)N(Cc2ccccc2Cl)C(=O)N2CCN(C)CC2)cc1	-	-	-	-	-
Cn1c2cc(S(C)=O)sc2c2cnn(Cc3cccc(N)c3)c(=O)c21 (centres undefined)	.	.	-	.	.
NC(Cc1ccc(F)cc1)c1csc(Nc2cc(NCc3ccco3)ncn2)n1 (centres undefined)	-	-	-	.	.
Cc1ccc(C2c3c(n[nH]c3C)C(=O)N2c2ccccc2)cc1 (centres undefined)	-	-	-	.	.
Nc1c(S(=O)(=O)c2ccccc2)c2nc3ccccc3nc2n1/N=C/c1cccc(O)c1	-	-	-	-	56
S=c1[nH]nc(-c2cc(-c3ccccc3)n[nH]2)n1/N=C/c1ccc(Cl)cc1	-	-	-	-	56.1
Cc1cccc(-n2c(C)n[nH]c2=S)c1	-	-	-	-	-
CC(C)CNC(=O)OCc1cn(Cc2ccc(C(F)(F)F)cc2)nn1	.	.	-	.	.
C[C@@H]1CN([C@@H](C)CO)C(=O)c2cccc(NC(=O)Nc3cccc4ccccc34)c2O[C@H]1CN(C)S(=O)(=O)c1ccc2c(c1)OCCO2	.	.	-	.	.
COc1cc(OC)cc(-c2nnc(Nc3nc4c(F)cccc4s3)o2)c1	-	-	-	115	-
CN1/C(=C/C(=O)c2cccs2)Sc2ccccc21	-	-	-	84	-
CCOC(=O)c1nn(-c2ccccc2Cl)c(=O)cc1OCC(=O)Nc1cccc(OC)c1	-	-	-	-	53
O=C(Cn1nc(-c2ccccc2)ccc1=O)NCCc1ccccc1F	.	.	-	.	.
CCOc1ccc(CN(CCC#N)C(=S)NC(=O)c2ccccc2)cc1	-	-	-	-	-
C=CCn1c(N2C(=O)CC(Cc3ccccc3)C2=O)nc2ccccc21 (centres undefined)	-	-	-	-	64
Clc1ccc(-c2nnc(SCc3cccc4ccccc34)n2-c2ccc(Cl)cc2)cc1	.	.	-	.	.
CC(C)C[C@H](NC(=O)C1CCCC1)C(=O)N1CCC[C@H]1C(=O)NCc1ccccc1	-	-	-	.	.
CC(C)C1Cc2c(sc3[nH]c(=S)n(Cc4ccccc4)c(=O)c23)CO1 (centres undefined)	-	-	-	-	82
COc1cc(/C=C/c2ccc3cccc(O)c3n2)cc(OC)c1OC	-	-	-	-	96
CCOC(=O)CC1C(=O)NCCN1C(=O)c1c(Cl)cccc1Cl (centres undefined)	-	-	-	92	-
Cc1ccccc1CN1CCCCC(NC(=O)c2ccc(F)cc2F)C1=O (centres undefined)	.	.	-	.	.
Cc1sc2ncnc(N3CCC(C(=O)Nc4ccc(Cl)cc4Cl)CC3)c2c1C	-	-	-	-	50
Cc1ccc(NC2=C/C(=N\S(=O)(=O)c3cccs3)c3ccccc3C2=O)c(C)c1	.	.	.	-	100.4
SMILES	ARFGAP1 inh	ASAP1 inh	sPLA2-III inh	Calb FLC	SKKanGAS inh
Nc1ccc(C(=O)Oc2ccc([N+](=O)[O-])cc2)c(O)c1	.	.	.	-	-
O=C(Cc1ccc([N+](=O)[O-])cc1)NNC(=O)c1ccc2c(c1)OCO2	-	-	-	113	.
CC1(Oc2ccccc2)CCN(Cc2csc3ccccc23)C1 (centres undefined)	-	-	-	.	.
Cn1c(SC2CCCC2)nnc1-c1ccco1	.	.	-	.	.
Cc1cccc(NC2=C/C(=N/S(=O)(=O)c3cccs3)c3ccccc3C2=O)c1	-	32.9	-	.	.
O=C(CCc1ccc(O)cc1)c1c(O)cc(O)cc1O	-	-	-	-	-
CC(=O)N(CCC(Cc1ccccc1)c1ccc2c(c1)OCO2)Cc1ccc(Cl)cc1 (centres undefined)	-	-	-	-	64.0
O=C(Nc1ccc(F)cc1)Nc1cc(OCC(F)(F)F)cc(OCC(F)(F)F)c1	-	-	-	-	78
Clc1ccc(-c2nnnn2-c2ccc(Cl)c(Cl)c2)cc1Cl	-	-	-	-	58
NC1(N2SC(S)=C3CCCC=C32)CCCCC1	-	-	-	.	.
NC(=O)N/N=C(/CCCCCC/C(=N\NC(N)=O)c1ccccc1)c1ccccc1	-	-	-	-	53
